This is a sample that favours compounds with a hit; in the whole collection about 2.5% have one here.
TRPC6 inh: mouse TRPC6 channel inhibition | HEK293-TRPC6, membrane potential dye, ACh-evoked depolarization; active compounds read low | AID 2553 | B-score at 10 µM | hit rate 1.1% among 310,000;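 active = B-score under library mean minus 3 SD, initial fluorescence not abnormally high, positive integrated signal ratio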;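 note: B-score derived from integrated fluorescence ratio over the kinetic read; more negative B-score means stronger inhibition of depolarization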
TRPC4 PAM: TRPC4 (mouse) allosteric potentiation; Q9QUQ5; hit rate 0.42% among 310,000; AID 2227; HEK293 TRPC4beta/mu-opioid, DAMGO EC20, Fluo-4 Ca2+ flux; active compounds read high; B-score at 10 µM;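 active = B-score of calcium response area above 5 SD of library B-scores, with initial fluorescence ratio within 5 SD of library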;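 note: B-score of integrated fluorescence ratio over time as area under calcium response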
Target sequence (Q9QUQ5 whole entry, looked up): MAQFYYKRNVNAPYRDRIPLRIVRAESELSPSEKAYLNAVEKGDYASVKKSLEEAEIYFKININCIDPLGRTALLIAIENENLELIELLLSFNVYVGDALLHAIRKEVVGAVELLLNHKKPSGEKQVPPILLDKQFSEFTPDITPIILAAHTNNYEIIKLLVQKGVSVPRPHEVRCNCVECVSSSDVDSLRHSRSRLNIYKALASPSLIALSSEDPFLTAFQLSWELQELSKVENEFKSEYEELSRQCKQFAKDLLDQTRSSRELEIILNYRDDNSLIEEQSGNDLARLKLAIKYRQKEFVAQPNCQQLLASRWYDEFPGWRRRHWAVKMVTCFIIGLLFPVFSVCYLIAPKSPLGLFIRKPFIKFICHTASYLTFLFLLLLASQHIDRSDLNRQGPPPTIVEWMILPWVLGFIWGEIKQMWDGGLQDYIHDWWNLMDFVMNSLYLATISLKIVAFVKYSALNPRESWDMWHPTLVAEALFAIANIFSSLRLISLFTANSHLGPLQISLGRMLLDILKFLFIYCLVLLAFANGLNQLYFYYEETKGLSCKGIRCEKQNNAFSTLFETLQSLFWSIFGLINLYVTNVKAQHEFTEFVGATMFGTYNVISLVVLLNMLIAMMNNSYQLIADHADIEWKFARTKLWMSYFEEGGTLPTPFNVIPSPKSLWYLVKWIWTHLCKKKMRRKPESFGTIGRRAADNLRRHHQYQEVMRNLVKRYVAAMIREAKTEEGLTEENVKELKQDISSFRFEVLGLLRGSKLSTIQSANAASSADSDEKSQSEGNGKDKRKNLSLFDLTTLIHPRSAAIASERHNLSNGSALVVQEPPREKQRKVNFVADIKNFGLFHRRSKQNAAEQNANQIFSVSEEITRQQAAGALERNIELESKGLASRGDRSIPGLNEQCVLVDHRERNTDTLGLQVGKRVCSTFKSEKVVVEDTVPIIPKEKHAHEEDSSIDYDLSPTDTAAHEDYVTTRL
TRPC4 inh: TRPC4 (mouse) channel inhibition. Q9QUQ5. HEK293 TRPC4beta/mu-opioid, DAMGO-evoked Fluo4 calcium flux; active compounds read low. B-score at 10 µM. hit rate 0.39% among 300,000. AID 2247;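 active = B-score over 3 SD under the library average, no early fluorescence shift, positive overall ratio signal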
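Test system – stable TRPC4beta/mu-opioid receptor HEK293 cells · Probe or stimulus – DAMGO, a submaximal dose followed by a maximal one · Dosing – one concentration per compound · Signal – Fluo4 calcium fluorescence by kinetic imaging, 5 s 1 Hz baseline · Evaluation – per-well B score of integrated baseline-normalized Fluo4 ratio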
TRPC6 act: mouse TRPC6 channel activation; Q61143; HEK293-TRPC6 membrane potential dye fluorescence; active compounds read high; B-score at 10 µM; hit rate 0.13% among 310,000;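 active = B-score of the integrated fluorescence ratio above library mean plus 3 SD, and starting fluorescence ratio within library mean plus 5 SD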;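 note: higher score means more depolarization so channel activation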
TRPC4 agonist: activators of mouse TRPC4 channel; hit rate 0.49% among 310,000; B-score at 10 µM; HEK293 TRPC4beta/mu-opioid, Fluo4 calcium fluorescence; active compounds read high;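 active = B-score above 5 SD of library B-scores, and initial fluorescence ratio not above library mean plus 5 SD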;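 note: positive B-score marks a calcium rise read as TRPC4 activation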
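Incubation: 45 min room-temperature Fluo4 loading, 110 s read / System: HEK293 cells stably co-expressing mouse TRPC4beta and mu-opioid receptor / Signal: Fluo4 fluorescence, kinetic / Control set: buffer (low) and maximal DAMGO (high) / Measure: integrated baseline-normalised fluorescence ratio, converted to per-well B score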
DSG3 Ab inh: inhibitors of pemphigus antibody binding to human desmoglein-3. P32926. AID 588358. binding (percent of control), % at 10 µM. DSG3-coupled beads, scFv-anti-DSG3-GFP binding, flow cytometry; active compounds read low. hit rate 0.48% among 310,000;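 active = binding more than 3 SD below its plate's average and above zero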;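 note: hits lower antibody fragment binding to DSG3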
TRPC4 spec 2: second check of whether TRPC6 inhibitors also affect mouse TRPC4. shares compounds with TRPC6 inh. HEK293 TRPC4/MOR, membrane potential dye fluorescence; channel activated by saturating DAMGO dose. inhibition, % at 10 µM. hit rate 42% among 920;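 active = compounds whose fluorescence signal differed from control wells by over 3 SD, either direction, in both duplicate plates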
TRPC4 spec: mouse TRPC4 off-target activity of TRPC6 inhibitors | shares compounds with TRPC6 inh | HEK293 TRPC4/mu-opioid, membrane potential fluorescence | activity change, negative = inhibition, % at 10 µM | hit rate 61% among 920 | AID 2777;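 active = rise or fall in signal beyond 3 SD of buffer-only wells in both replicate plates, either sign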;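 note: integrated kinetic ratio of fluorescence range over baseline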
HEK293 MPD ctr 2-1: second counter-screen for TRPC6 inhibitors: parental HEK293 cells | parental HEK293 membrane potential dye fluorescence; maximal acetylcholine challenge after compound addition | hit rate 31% among 920 | signal change vs control, % at 10 µM | shares compounds with TRPC6 inh;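 active = membrane potential signal moving either way by over 3 SD of the maximum-effect control, in both duplicate plates, meaning non-specific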
HEK293 MPD ctr-1: parental HEK293 nonspecific activity of TRPC6 inhibitors; parental HEK293 membrane potential dye fluorescence; shares compounds with TRPC6 inh; AID 2780; membrane potential signal change, % at 10 µM; hit rate 60% among 920;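 active = membrane potential signal shifting up or down by more than 3 SD of buffer-only wells, on both duplicate plates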
HEK293 MPD ctr-2: parental HEK293 nonspecific activity of TRPC6 modulators | shares compounds with TRPC6 inh | membrane potential dye fluorescence | membrane potential signal change, % at 10 µM | hit rate 51% among 2,400 | AID 488924;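 active = membrane potential signal moves up or down beyond 5 SD from buffer-only wells, on both duplicate plates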
HEK293 MPD ctr 2-2: second check of TRPC6 modulator effects in parental HEK293 cells | shares compounds with TRPC6 inh | membrane potential dye fluorescence; after compound, maximal acetylcholine stimulation | inhibition, % at 10 µM | hit rate 14% among 2,400;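 active = membrane potential signal drops by more than 5 SD from the mean control signal, in both duplicate plates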;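 note: plate controls were acetylcholine ECmax control wells for no effect and buffer only wells for full effect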
TRPC4/MOR mod: selectivity of TRPC6 modulators against mouse TRPC4 | shares compounds with TRPC6 inh | percent change from control (negative = decrease, positive = increase), % at 10 µM | hit rate 69% among 2,400 | HEK293 TRPC4/mu-opioid, membrane potential fluorescence | AID 488927;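 active = membrane potential signal moved up or down beyond 5 SD of buffer control wells, in both duplicate plates, actives on both sides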;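 note: plate controls were assay buffer wells for no effect and DAMGO maximal-effect wells for full effect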
TRPC4 ctr inh 2: mouse TRPC4 off-target activity of TRPC6 modulators, second screen; shares compounds with TRPC6 inh; inhibition, % at 10 µM; HEK293 TRPC4/mu-opioid, membrane potential dye fluorescence; stimulated with maximal-effect DAMGO; AID 488928; hit rate 55% among 2,400;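 active = drop in membrane potential signal beyond 5 SD of the control wells in both duplicate plates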;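 note: TRPC4 counter screen for TRPC6 hits run under conditions tuned for TRPC6 not TRPC4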
TRPC6 block conf: confirmation of mouse TRPC6 inhibitors; HEK293-TRPC6, membrane potential dye, ACh-evoked depolarization; inhibition, % at 10 µM; AID 488960; hit rate 43% among 3,300; shares compounds with TRPC6 inh;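 active = fluorescence ratio falls more than 5 SD below the full-stimulation control mean, in both duplicate runs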;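 note: integrated fluorescence ratio of peak minus minimum over baseline after agonist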
TRPC6 act conf: confirmation of mouse TRPC6 activators | shares compounds with TRPC6 inh | HEK293-TRPC6 membrane potential dye fluorescence, FDSS | activation, % at 10 µM | hit rate 11% among 2,800;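 active = ratio signal rise beyond 5 SD above unstimulated control wells' mean, seen in both duplicate runs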;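 note: plate controls were buffer EC0 wells for no effect and acetylcholine ECmax response for full effect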
Numbers without * were called inactive; i = inactive; · = not tested or not shown.

SMILES | TRPC6 inh | TRPC4 PAM | TRPC4 inh | TRPC6 act | TRPC4 agonist | DSG3 Ab inh | HEK293 MPD ctr-2 | HEK293 MPD ctr 2-2 | TRPC4/MOR mod | TRPC4 ctr inh 2 | TRPC6 block conf | TRPC6 act conf | others
COc1ccc(-c2cn3cc(C)ccc3n2)cc1OC | -7.57* | i | i | i | i | 99.9 | · | · | · | · | i | i | TRPC4 spec 2=i;TRPC4 spec=-9.8%*;HEK293 MPD ctr 2-1=-27.5%*;HEK293 MPD ctr-1=i
Cc1cccc(OCC(=O)NCc2ccccc2)c1 | i | i | i | i | i | 108.3 | · | · | · | · | · | ·
COc1ccccc1Nc1nc(N)nc(CSC(=S)N2CCCCC2C)n1 (configuration not stated) | -7.75* | i | i | i | i | 107.4 | · | · | · | · | i | i | TRPC4 spec 2=i;TRPC4 spec=i;HEK293 MPD ctr 2-1=i;HEK293 MPD ctr-1=i
CSCCC(NC(=O)c1ccc(Cl)cc1Cl)C(=O)NCC(c1cccs1)N(C)C (configuration not stated) | · | · | · | · | · | 100.3 | · | · | · | · | · | ·
CCCCC(O)(CCN1CCOCC1)c1ccc(Cl)cc1 (configuration not stated) | -8.91* | i | i | i | i | 103.0 | · | · | · | · | 64.9%* | i | TRPC4 spec 2=i;TRPC4 spec=8.8%*;HEK293 MPD ctr 2-1=30.5%*;HEK293 MPD ctr-1=5.8%*
CN(C)CCOC(=O)C1(c2ccccc2)CCCC1 | -9.57* | i | i | i | i | 109.0 | · | · | · | · | i | · | TRPC4 spec 2=i;TRPC4 spec=2.4%*;HEK293 MPD ctr 2-1=19.0%*;HEK293 MPD ctr-1=5.8%*
CN(C(=O)CCc1ccccc1F)C1CCCN(Cc2ccccc2F)C1 (configuration not stated) | i | i | i | i | i | 108.6 | · | · | · | · | · | ·
Cc1ccc2c(c1)N(CC(=O)N1CCCCCC1)C(=O)CO2 | i | i | i | i | i | 106.9 | · | · | · | · | · | ·
Cc1cccn2c(=O)c3cc(C(=O)NCC4CCCO4)c(=N)n(C4CCCC4)c3nc12 (configuration not stated) | -5.77* | i | i | i | i | · | -81.5%* | i | -16.5%* | 31.5%* | i | i
O=C(c1ccccc1)N(c1ccccc1)C1C=CS(=O)(=O)C1 (configuration not stated) | -6.27* | i | i | i | i | 102.3 | i | i | i | i | i | i
CCC1CCCCN1CCn1c(=S)[nH]c2cc(OC)c(OC)cc2c1=O (configuration not stated) | -6.26* | i | i | i | i | 97.0 | i | i | 10.0%* | 27.5%* | i | i
CCN(CC)CCCNc1oc(-c2ccc(OC)c(OC)c2)nc1C#N | -6.38* | i | i | i | i | 103.5 | i | i | i | i | 46.5%* | i
O=C(COc1ccc(Cl)cc1Cl)Nc1ccc(CN2CCCCC2)cc1 | -5.26* | i | i | i | i | 105.0 | 194.0%* | i | 34.0%* | 53.5%* | i | ·
CS(=O)(=O)N1CCC(C(=O)N2CCN(C(c3ccccc3)c3ccccc3)CC2)CC1 | i | i | i | i | i | 104.5 | · | · | · | · | · | ·
CC(C)(C)OC(=O)N1CCC(c2c(C(=O)N3CCN(C(=O)c4ccco4)CC3)cnn2-c2ccc(F)cc2)CC1 | i | i | i | i | i | 97.7 | · | · | · | · | · | ·
O=C(NCC1(N2CCCCC2)CCCCC1)c1cccc(S(=O)(=O)Nc2ccc(F)cc2)c1 | · | · | · | · | · | 98.9 | · | · | · | · | · | ·
Cc1cccc(OCC(=O)N(Cc2ccco2)C2CCS(=O)(=O)C2)c1C (configuration not stated) | i | i | i | i | i | 99.7 | · | · | · | · | · | ·
C=C1N(c2ccccc2)C(=O)OC1(C)C | i | i | i | i | i | 102.4 | · | · | · | · | · | ·
Cc1ccc(CNc2ccc3c(c2)ncn3C(C)(C)C)cc1 | -6.76* | 21* | i | i | i | 100.4 | · | · | · | · | i | i | TRPC4 spec 2=52.0%*;TRPC4 spec=12.1%*;HEK293 MPD ctr 2-1=240.0%*;HEK293 MPD ctr-1=i
Cc1cccn2c(=O)c3cc(C(=O)NCc4ccco4)c(=N)n(C4CCCCC4)c3nc12 | -6.76* | i | i | i | i | 91.0 | -160.5%* | i | -38.5%* | 34.0%* | i | i
CC(C)CC(=O)N1CCN(c2ccc(NC(=O)c3ccco3)cc2)CC1 | i | i | i | i | i | 113.3 | · | · | · | · | · | ·
Cc1cccn2c(=O)c3cc(C#N)c(=NC(=O)c4cccs4)n(CC(C)C)c3nc12 | i | i | i | i | i | · | · | · | · | · | · | ·
CC(=O)c1cccc(NC(=O)c2cc3nc(C)cc(C)n3n2)c1 | -5.1* | i | i | i | i | 111.3 | i | i | i | i | i | i
Cc1c(CCOC(=O)C23CC4CC(CC(C4)C2)C3)sc[n+]1Cc1ccccc1 | -7.46* | i | i | i | i | 100.8 | · | · | · | · | 87.6%* | i | TRPC4 spec 2=i;TRPC4 spec=i;HEK293 MPD ctr 2-1=-9.5%*;HEK293 MPD ctr-1=i
CCOC(=O)c1cn2nc(Oc3ccc(C#N)cc3)ccc2n1 | i | i | i | i | i | · | · | · | · | · | · | ·
C[n+]1ccccc1/C=C/c1ccc(F)c(F)c1 | -7.21* | i | i | i | i | 98.1 | · | · | · | · | 80.3%* | i | TRPC4 spec 2=i;TRPC4 spec=-33.6%*;HEK293 MPD ctr 2-1=33.5%*;HEK293 MPD ctr-1=-595.5%*
NC(=O)c1nsc(C(=O)N(c2ccccc2)C(C(=O)NCC2CCCO2)c2ccc(F)cc2)c1N (configuration not stated) | i | i | i | i | i | 120.6 | · | · | · | · | · | ·
